Assay results as given in PMC8286830 (Biochemical Journal, 2021).
“Also recorded” adds a separate entry of the source.

What was measured:
TgCEN1 [1] = assay: Turbidimetry at 340 nm, TgCEN1 self-assembly; format: physicochemical, Toxoplasma gondii; details: increasing ANS concentrations, 1 mM CaCl2, 20 mM KCl, pH 7.5, 37°C
In short: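 Full-length protein (E. coli Rosetta) at 20 µM in 20 mM Tris–HCl, 20 mM KCl pH 7.5, 37°C, A340 recorded versus time. Run with 1 mM CaCl2, with 1 mM EGTA, or with EGTA added to Ca2+-saturated protein. Ca2+ series 5–2000 µM, read at 25 min versus metal/protein ratio. Also varied: temperature 4–45°C, protein 5–50 µM, KCl 0–150 mM, and 600 µM ANS.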

N-TgCEN1 = assay: DLS particle size of N-TgCEN1; format: physicochemical, Toxoplasma gondii; details: 600 µM ANS, 10 µM N-TgCEN1, 1 mM CaCl2
In short: (§1)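 Domains produced in E. coli Rosetta: N-domain residues 1–94 and C-domain 95–169. […] 10 µM protein in 20 mM Tris–HCl pH 7.5, 1 mM CaCl2, at selected KCl concentrations or with 600 µM ANS. Samples centrifuged at 21 000 g for ≥30 min; filtered buffers. Hydrodynamic diameter reported as number distribution (633 nm laser, 173°).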

TgCEN1 [2] = assay: DLS particle size of TgCEN1; format: physicochemical, Toxoplasma gondii; details: 600 µM ANS, 1 mM CaCl2, 20 mM Tris–HCl, 20 mM KCl pH 7.5, 37°C
C-TgCEN1 [3] = target: T1, C-TgCEN1 (Toxoplasma gondii, UniProt A0A125YHX7); assay: DLS particle size of C-TgCEN1; format: physicochemical
In short: as §1

Δ21TgCEN1 [4] = target: T2, Δ21TgCEN1 (Toxoplasma gondii, UniProt A0A125YHX7); assay: DLS particle size / count rate of Δ21TgCEN1; format: physicochemical; details: 50 µM N21, 1 mM CaCl2
T2 sequence (A0A125YHX7 22-169): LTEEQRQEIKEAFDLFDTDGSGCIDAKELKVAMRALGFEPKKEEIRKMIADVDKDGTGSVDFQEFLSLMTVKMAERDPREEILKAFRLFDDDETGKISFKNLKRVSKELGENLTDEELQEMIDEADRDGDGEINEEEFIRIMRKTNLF
In short: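 Recombinant tag-free Δ21TgCEN1 from E. coli Rosetta (Ni affinity, TEV cleavage). For DLS, 10 µM protein in 20 mM Tris–HCl, 20 mM KCl pH 7.5 with 1 mM CaCl2 at 37°C was spun at 21 000 g for ≥30 min, then measured before and after adding 50 µM N21 peptide. Diameter was reported as number distribution. In parallel, A340 turbidity of 20 µM protein was followed over time.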

Δ21TgCEN1 [5] = target: T2, Δ21TgCEN1; assay: Turbidimetry at 340 nm, Δ21TgCEN1; format: physicochemical; details: 20 µM Δ21TgCEN1 + 50 µM N21, 1 mM CaCl2, 20 mM KCl pH 7.5, 37°C
In short: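 Construct lacking residues 1–21 (E. coli Rosetta) at 20 µM in 20 mM Tris–HCl, 20 mM KCl pH 7.5, 1 mM CaCl2, 37°C. A340 followed over time, before and after adding 50 µM synthetic N-terminal peptide (residues 1–21). Peptide alone with CaCl2 run as a control trace.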

[6] = Turbidimetry at 340 nm, N21 peptide alone; format: physicochemical; details: 1 mM CaCl2, 20 mM Tris–HCl, 20 mM KCl pH 7.5, 37°C, turbidity at 340 nm
In short: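 Synthetic N21 peptide (>90% HPLC purity, mass confirmed by ESI-MS) alone with 1 mM CaCl2 in 20 mM Tris–HCl, 20 mM KCl pH 7.5 at 37°C. Absorbance at 340 nm recorded over time in 1 cm quartz cuvettes.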

EoCEN = details: addition of XPC peptide; cited from earlier work
[7] = Far-UV CD of the substance alone; format: physicochemical; details: 20 µM, aqueous solution, 50 mM Tris–HCl, 150 mM KCl pH 7.5, 25°C
In short: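 Synthetic peptide (>90% HPLC purity, mass confirmed by ESI-MS), quantified by ε280 = 5500 M−1 cm−1, at 20 µM. Buffer: 50 mM Tris–HCl, 150 mM KCl pH 7.5, 0.5 mM DTT with 5 mM CaCl2 or EGTA. Spectra 200–250 nm, 0.1 cm cell, 25°C, average of five accumulations, buffer spectrum subtracted.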

C-TgCEN1 [8] = target: T1, C-TgCEN1; assay: Turbidimetry at 340 nm, C-TgCEN1; format: physicochemical; details: 20 µM, 1 mM CaCl2, 20 mM KCl pH 7.5, 37°C
In short: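 Recombinant N-domain (1–94) or C-domain (95–169), Ni-affinity purified. A340 followed over time in a 1 cm cuvette. Standard conditions: 20 µM protein, 20 mM Tris–HCl, 20 mM KCl pH 7.5, 1 mM CaCl2, 37°C. Conditions also varied: CaCl2 0–2 mM, temperature 4–45°C, protein 5–50 µM, KCl 0–150 mM, or 600 µM ANS added.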

[9] = 600 µM ANS, 10 µM C-TgCEN1, 1 mM CaCl2

## O=S(=O)(O)c1cccc2cccc(Nc3ccccc3)c12 [ANS, 1-anilino-8-naphthalenesulphonic acid, reference compound]
TgCEN1 [1]
  TgCEN1 final turbidity at 340 nm with ANS: decreased at increasing ANS concentrations; also recorded: only partially quenched the aggregation process
N-TgCEN1
  effect of ANS on association of N-TgCEN1: no effect
TgCEN1 [2]
  hydrodynamic diameter of TgCEN1 particles with ANS: ~238 nm
C-TgCEN1 [3]; [9]
  diameter of new species of C-TgCEN1 with ANS (larger): 35 ± 1 nm
  diameter of new species of C-TgCEN1 with ANS (smaller): 7.96 ± 0.01 nm

## 1-MHSRKGASSLPRGRGAGKKTE-21 [N21]
Δ21TgCEN1 [4]
  DLS count rate of Δ21TgCEN1 with N21: increase
Δ21TgCEN1 [5]
  Δ21TgCEN1 light scattering at 340 nm with N21: an increase in the light scattering at 340 nm
[6]
  Ca^2+-induced aggregation of peptide alone: did not aggregate upon addition of Ca^2+ in solution

## XPC peptide: XPC peptide added to centrin from Euplotes octocarinatus (EoCEN), cited ref 43 (NWKLLAKGLLIRERLKR)
EoCEN
  effect on protein aggregates: dissociation of protein aggregates

## C-TgCEN1: C-terminal domain of TgCEN1, 95–169 aa
[7]
  far-UV CD conformation alone: well-folded
C-TgCEN1 [8]
  turbidity at 340 nm: no turbidity changes at 340 nm
C-TgCEN1 [3]; 10 µM, 1 mM CaCl2, 20 mM Tris–HCl, 20 mM KCl pH 7.5
  particle diameter: 311 ± 1 nm
C-TgCEN1 [3]; 10 µM, selected KCl concentrations, 1 mM CaCl2
  DLS profile vs salt: only small changes in the DLS profiles
